Reference: ChEMBL document CHEMBL4699439, “Design and development of novel N-(pyrimidin-2-yl)-1,3,4-oxadiazole hybrids to treat cognitive dysfunctions” (Bioorg Med Chem, 2019)
Active and inactive are the calls of the source. The calls are words filed in the database; no cut-off is given here.

How the values were obtained:
[1] = Antioxidant activity assessed as DPPH radical scavenging activity at 20 uM after 30 mins under dark condition by DPPH assay relative to control; type: functional
Outline: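 Test compound at 20 µM (solution strength) mixed with 0.5 mM DPPH solution and kept in the dark for 30 min. Absorbance read at 517 nm. % inhibition = (A0−At)/A0 × 100. Ascorbic acid used as standard. Run in triplicate.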

[2] = target: Cholinesterase (Homo sapiens, UniProt P06276); assay: Inhibition of human serum BChE using butyrylthiocholine iodide as substrate preincubated for 10 mins followed by substrate addition and measured for 10 mins by DTNB reagent based Ellman's method; type: cell-free
Chain of Cholinesterase (Homo sapiens, UniProt P06276) (P06276 whole entry): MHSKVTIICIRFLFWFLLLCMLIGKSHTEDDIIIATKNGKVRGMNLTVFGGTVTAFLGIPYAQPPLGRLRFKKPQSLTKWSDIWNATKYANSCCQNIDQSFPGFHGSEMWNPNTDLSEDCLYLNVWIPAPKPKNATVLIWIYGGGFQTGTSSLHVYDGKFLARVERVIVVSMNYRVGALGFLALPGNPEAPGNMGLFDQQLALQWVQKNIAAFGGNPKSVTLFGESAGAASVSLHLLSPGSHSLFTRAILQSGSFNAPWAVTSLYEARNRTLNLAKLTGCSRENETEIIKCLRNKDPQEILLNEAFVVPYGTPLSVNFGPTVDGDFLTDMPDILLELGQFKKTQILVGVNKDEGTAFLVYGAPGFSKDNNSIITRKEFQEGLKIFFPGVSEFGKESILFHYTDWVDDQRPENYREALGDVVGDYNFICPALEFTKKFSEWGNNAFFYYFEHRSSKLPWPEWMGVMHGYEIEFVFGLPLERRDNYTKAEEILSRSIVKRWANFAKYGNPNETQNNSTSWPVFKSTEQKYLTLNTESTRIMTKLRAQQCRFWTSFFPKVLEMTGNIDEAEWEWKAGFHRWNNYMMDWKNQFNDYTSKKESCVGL
Outline: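 Enzyme is BChE from human serum, 0.02 units/ml in 0.1% gelatin pH 7.4, preincubated with compound 10 min at 37 °C. Then 0.1 M phosphate containing 340 µM DTNB and 550 µM BTCI added. A412 followed 10 min at 37 °C. DMSO ≤1%. IC50 from nonlinear log-inhibitor fit, n=3.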

[3] = target: T1, Acetylcholinesterase (Homo sapiens, UniProt P22303); assay: Inhibition of human erythrocyte AChE using acetylthiocholine iodide as substrate preincubated for 10 mins followed by substrate addition and measured for 10 mins by DTNB reagent based Ellman's method; type: tissue-based
T1 sequence (P22303 whole entry): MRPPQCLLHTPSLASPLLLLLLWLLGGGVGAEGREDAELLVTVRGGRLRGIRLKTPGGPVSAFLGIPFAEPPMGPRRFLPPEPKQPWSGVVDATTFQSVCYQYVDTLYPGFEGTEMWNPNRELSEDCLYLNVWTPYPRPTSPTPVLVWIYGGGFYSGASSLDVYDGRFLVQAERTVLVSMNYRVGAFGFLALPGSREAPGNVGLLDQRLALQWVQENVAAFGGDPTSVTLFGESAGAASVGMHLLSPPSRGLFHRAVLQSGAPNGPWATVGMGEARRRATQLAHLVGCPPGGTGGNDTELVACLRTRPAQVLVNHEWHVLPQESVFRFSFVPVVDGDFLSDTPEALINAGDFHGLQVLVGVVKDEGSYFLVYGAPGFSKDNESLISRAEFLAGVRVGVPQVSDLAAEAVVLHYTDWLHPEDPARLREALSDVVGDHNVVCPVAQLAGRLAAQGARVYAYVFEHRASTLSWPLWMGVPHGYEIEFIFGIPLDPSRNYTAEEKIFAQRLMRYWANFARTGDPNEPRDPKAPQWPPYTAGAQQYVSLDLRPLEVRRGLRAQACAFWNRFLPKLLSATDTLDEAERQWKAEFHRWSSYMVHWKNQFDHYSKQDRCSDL

[4] = test system: SH-SY5Y; assay: Neuroprotection against amyloid beta (25 to 35)-induced toxicity in human SH-SY5Y cells assessed as cell viability at 10 uM preincubated for 2 hrs followed by incubation with amyloid beta (25 to 35) for 24 hrs relative to control; type: functional; conditions: time 26 hrs, read-out: Activity
[5] = Effective permeability of compound in PBS buffer at pH 7.4 at 25 ug/ml incubated for 20 hrs by PAMPA-BBB assay
[6] = target: Cholinesterase (Equus caballus, UniProt P81908); assay: Inhibition of equine serum BChE using butyrylthiocholine iodide as substrate incubated for 30 mins followed by substrate addition and measured for 20 mins by Ellman's method
Chain of Cholinesterase (Equus caballus, UniProt P81908) (P81908 whole entry): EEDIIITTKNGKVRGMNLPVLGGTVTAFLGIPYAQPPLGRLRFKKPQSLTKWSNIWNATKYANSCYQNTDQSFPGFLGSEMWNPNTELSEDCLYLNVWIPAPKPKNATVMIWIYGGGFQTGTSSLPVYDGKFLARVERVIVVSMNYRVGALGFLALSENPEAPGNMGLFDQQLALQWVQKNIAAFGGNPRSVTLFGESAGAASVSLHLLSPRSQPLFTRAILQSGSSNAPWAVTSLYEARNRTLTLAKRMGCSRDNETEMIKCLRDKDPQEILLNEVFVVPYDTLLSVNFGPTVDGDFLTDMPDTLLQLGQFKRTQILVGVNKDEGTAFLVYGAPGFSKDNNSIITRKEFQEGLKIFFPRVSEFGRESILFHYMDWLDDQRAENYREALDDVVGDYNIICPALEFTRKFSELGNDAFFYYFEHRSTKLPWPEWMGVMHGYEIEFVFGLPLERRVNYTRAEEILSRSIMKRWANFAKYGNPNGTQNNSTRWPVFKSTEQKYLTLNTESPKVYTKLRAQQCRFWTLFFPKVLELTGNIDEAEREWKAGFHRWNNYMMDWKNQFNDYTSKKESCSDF

[7] = target: Acetylcholinesterase (Electrophorus electricus, UniProt O42275); assay: Inhibition of recombinant Electric eel AChE incubated for 15 mins by amplex red reagent based fluorescence assay
Chain of Acetylcholinesterase (Electrophorus electricus, UniProt O42275) (O42275 whole entry): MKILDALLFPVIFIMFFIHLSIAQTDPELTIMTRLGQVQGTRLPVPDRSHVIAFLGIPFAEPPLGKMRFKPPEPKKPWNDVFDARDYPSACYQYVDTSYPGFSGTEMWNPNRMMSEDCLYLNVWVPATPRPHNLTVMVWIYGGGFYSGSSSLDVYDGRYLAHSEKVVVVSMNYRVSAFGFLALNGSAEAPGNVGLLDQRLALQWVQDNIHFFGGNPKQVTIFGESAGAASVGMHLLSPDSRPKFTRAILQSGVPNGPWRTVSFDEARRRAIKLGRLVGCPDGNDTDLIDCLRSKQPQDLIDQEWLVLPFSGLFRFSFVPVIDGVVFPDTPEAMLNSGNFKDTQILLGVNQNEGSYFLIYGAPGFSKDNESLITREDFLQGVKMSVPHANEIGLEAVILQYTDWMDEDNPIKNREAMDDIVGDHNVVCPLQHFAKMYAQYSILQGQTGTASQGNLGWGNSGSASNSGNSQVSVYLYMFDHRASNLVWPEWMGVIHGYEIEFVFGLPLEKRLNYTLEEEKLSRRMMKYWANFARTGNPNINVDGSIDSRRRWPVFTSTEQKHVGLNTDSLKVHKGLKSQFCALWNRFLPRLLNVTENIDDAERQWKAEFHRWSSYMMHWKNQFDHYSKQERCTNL

[8] = test system: Mus musculus; assay: Reversal of scopolamine-induced memory cognitive memory impairment in po dosed Swiss albino mouse assessed as increase in transfer latency time administered once daily for 7 days and administered with scopolamine at 30 mins after compound challenge on 7th day and measured during retention trial on day 7 by passive avoidance test; type: functional, organism-based; conditions: dose mg/kg 2.5-10, time 7.0 day
Outline: (§1)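 Dosing as for the Y-maze: p.o. in CMC daily for 7 days, scopolamine 0.5 mg/kg i.p. on day 7, six mice per group. Apparatus is a two-compartment lit/dark box. Acquisition begins 5 min after scopolamine, with the mouse held in the lit side for 30 s. Latency to enter the dark side recorded as transfer latency time. No foot shock in the retention trial.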

[9] = test system: Mus musculus; assay: Reversal of scopolamine-induced memory cognitive memory impairment in po dosed Swiss albino mouse assessed as increase in transfer latency time administered once daily for 7 days and administered with scopolamine at 30 mins after compound challenge on 7th day and measured during acquisition trial on day 7 by passive avoidance test; type: functional, organism-based; conditions: dose mg/kg 2.5-10, time 7.0 day; outline: as §1
[10] = Acute toxicity in Swiss albino mouse assessed as salivation at 500 mg/kg, po measured for 14 days; type: organism-based; conditions: in vivo, 336 h, time 14 day
Outline: (§2)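 Adult male Swiss albino mice, 25-30 g, dosed orally following OECD 423 at various doses up to 500 mg/kg. Watched at 30 min, 2 h, 4 h and 24 h for autonomic and behavioural changes. Followed for 14 days for tremors, convulsions, salivation, diarrhea, lethargy, sleep and coma.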

[11] = target: T1, Acetylcholinesterase; assay: Inhibition of human AChE-induced amyloid beta(1 to 42) aggregation incubated for 48 hrs by thioflavin-T fluorescence method; conditions: dose microM 5-20, time 48.0 hrs
Outline: (§3)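 Aβ1-42 (10 µM) incubated with hAChE ([…]) with or without compound (5, 10 and 20 µM) at 37 °C for 48 h, DMSO below 1%. ThT then added at 5 µM. Fluorescence read at ex 485/em 528 nm. % inhibition taken from intensities with vs without inhibitor. Run in triplicate.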

[12] = Acute toxicity in Swiss albino mouse assessed as convulsion at 500 mg/kg, po measured for 14 days; type: organism-based; conditions: in vivo, 336 h, time 14 day; outline: as §2
[13] = Acute toxicity in Swiss albino mouse assessed as lacrimation at 500 mg/kg, po observed for 24 hrs; type: organism-based; conditions: in vivo; outline: as §2
[14] = Acute toxicity in Swiss albino mouse assessed as diarrhea at 500 mg/kg, po measured for 14 days; type: organism-based; conditions: in vivo, 336 h, time 14 day; outline: as §2
[15] = target: T1, Acetylcholinesterase; assay: Inhibition of human AChE-induced amyloid beta(1 to 42) aggregation at Abeta:compound concentration ratio of 1:2 incubated for 48 hrs by thioflavin-T fluorescence method; outline: as §3
[16] = Acute toxicity in Swiss albino mouse assessed as feeding behavior at 500 mg/kg, po observed for 24 hrs; type: organism-based; conditions: in vivo; outline: as §2
[17] = Acute toxicity in Swiss albino mouse assessed as sleep at 500 mg/kg, po measured for 14 days; type: organism-based; conditions: in vivo, 336 h, time 14 day; outline: as §2
[18] = Acute toxicity in Swiss albino mouse assessed as mortality at 500 mg/kg, po observed for 24 hrs; type: organism-based; conditions: in vivo; outline: as §2
[19] = in vitro; conditions: human, SH-SY5Y cells
[20] = test system: Mus musculus; assay: Antioxidant activity in scopolamine-induced memory impairment Swiss albino mouse model assessed as reduction in scopolamine-induced oxidative stress by measuring increase in total non-protein thiol level at 10 mg/kg, po administered once daily for 7 days and administered with scopolamine at 30 mins after compound challenge on 7th day; type: functional, organism-based; conditions: time 7.0 day
Outline: (§4)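 Male Swiss albino mice, six per group. Compound suspended in 0.3% w/v CMC, given p.o. once daily for 7 days. Scopolamine HBr 0.5 mg/kg i.p., in water, given 30 min after dosing on day 7. After behavioural tests, whole brain homogenised in 10 mM PBS pH 7.4 and supernatant used. Protein by Lowry method. For MDA (TBARS), supernatant incubated 2 h at 37 °C, TCA-precipitated, heated with 0.67% thiobarbituric acid at 50 °C for 10 min, A532, expressed as moles MDA/mg protein. For nonprotein thiol (Sedlak–Lindsay), TCA supernatant in Tris-EDTA pH 8.9 reacted with DTNB, A412 within 5 min, expressed as µM/mg protein.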

[21] = Acute toxicity in Swiss albino mouse assessed as tremor at 500 mg/kg, po measured for 14 days; type: organism-based; conditions: in vivo, 336 h, time 14 day; outline: as §2
[22] = test system: Mus musculus; assay: Antioxidant activity in scopolamine-induced memory impairment Swiss albino mouse model assessed as reduction in scopolamine-induced oxidative stress by measuring increase in SOD level at 10 mg/kg, po administered once daily for 7 days and administered with scopolamine at 30 mins after compound challenge on 7th day; type: functional, organism-based; conditions: time 7.0 day
Outline: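 Same mouse dosing and brain supernatant preparation as the oxidative-stress assays. For SOD, supernatant mixed with reagent containing 0.1 mM EDTA, 24 µM NBT and 50 mM Na2CO3, plus hydroxylamine hydrochloride. Assay at pH 10.2, absorbance read at 560 nm.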

[23] = test system: Mus musculus; assay: Reversal of scopolamine-induced memory cognitive memory impairment in po dosed Swiss albino mouse assessed as increase in spontaneous alteration rate administered once daily for 7 days and administered with scopolamine at 30 mins after compound challenge on 7th day and measured for 5 mins on day 7 by Y-maze test; type: functional, organism-based; conditions: dose mg/kg 2.5-10, time 7.0 day
Outline: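 Male Swiss albino mice, six per group. Compound given p.o. in 0.3% CMC daily for 7 days, at 2.5, 5 or 10 mg/kg. Scopolamine 0.5 mg/kg i.p. given 30 min after the day-7 dose. Each mouse placed in a three-arm Y-maze and arm entries and alternations recorded over 5 min. % alternation = alternations/(total entries−2) × 100.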

[24] = target: T1, Acetylcholinesterase; assay: Non-competitive inhibition of human erythrocyte AChE using acetylthiocholine iodide as substrate at 0.15 to 0.6 uM preincubated for 10 mins followed by substrate addition and measured for 10 mins by Ellman's method based Line-weaver Burk plot analysis; type: tissue-based
[25] = test system: Mus musculus; assay: Antioxidant activity in scopolamine-induced memory impairment Swiss albino mouse model assessed as reduction in scopolamine-induced oxidative stress by measuring decrease in malondialdehyde level at 10 mg/kg, po administered once daily for 7 days and administered with scopolamine at 30 mins after compound challenge on 7th day by TBARS assay; type: functional, organism-based; conditions: time 7.0 day; outline: as §4
[26] = test system: Mus musculus; assay: Ex vivo inhibition of Swiss mouse brain AChE using ACTI as substrate at 10 mg/kg, po administered once daily for 7 days and administered with scopolamine at 30 mins after compound challenge on 7th day and measured on day 7 by Ellman's method; type: functional, organism-based; conditions: time 7.0 day
Outline: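 Male Swiss albino mice dosed p.o. daily for 7 days in 0.3% CMC. Scopolamine 0.5 mg/kg i.p. given 30 min after the day-7 dose. Brain homogenate supernatant incubated with 0.1 M phosphate pH 7.4 and DTNB for 10 min at 37 °C. ATCI then added from a 7.5 mM stock. A412 followed for 10 min. Expressed as ACh hydrolysed/min/mg protein (Lowry).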

Row | SMILES | inhibition [1] [%] | IC50 [2] [µM] | IC50 [3] [µM] | also measured
1 | COc1cc2c(cc1OC)C(=O)C(CC1CCN(Cc3ccccc3)CC1)C2 (configuration not stated) | < 20 |  |  | 
2 | O=[N+]([O-])c1ccc(-c2nnc(Nc3ncccn3)o2)cc1 | < 20 | > 50.1 | > 5.01 | 
3 | Cc1ccc(-c2nnc(Nc3ncccn3)o2)cc1 | < 20 | > 50.1 | 1.62 | 
4 | Brc1cccc(-c2nnc(Nc3ncccn3)o2)c1 | 47.9 | 20.4 | 3.31 | 
5 | c1ccc(-c2nnc(Nc3ncccn3)o2)cc1 | 51.4 | > 50.1 | 2.04 | 
6 | Brc1ccc(CSc2nnc(CSc3nc4ccccc4s3)o2)cc1 |  |  |  | viability at 10 µM [4]: 95.7%
7 | Brc1ccc(-c2nnc(Nc3ncccn3)o2)cc1 | 47.8 | 22.9 | 3.72 | 
8 | COc1cc(-c2nnc(Nc3ncccn3)o2)cc(OC)c1OC | 57.7 | > 50.1 | 1.23 | Papp at 20 h, 25 ug/ml [5]: 4.21 ×10⁻⁶ cm/s
9 | Oc1ccc(-c2nnc(Nc3ncccn3)o2)cc1 | 63.4 | > 50.1 | 1.74 | Papp at 20 h, 25 ug/ml [5]: 3.23 ×10⁻⁶ cm/s
10 | Clc1ccccc1-c1nnc(Nc2ncccn2)o1 | < 20 | > 50.1 | > 5.01 | 
11 | C#CCOc1ccc(-c2cc(-c3ccc(OCCN4CCOCC4)cc3)nc(N)n2)cc1 |  |  |  | IC50 [6]: 0.666 µM; IC50 [7]: 0.304 µM
12 | Clc1ccc(-c2nnc(Nc3ncccn3)o2)cc1 | 46.2 | > 50.1 | 2.88 | 
13 | c1cnc(Nc2nnc(-c3cccc4ccccc34)o2)nc1 | 60 | 12 | 0.302 | Activity [8]: Dose-dependent effect; Activity [9]: Dose-dependent effect; Activity [10]: Non-Toxic; inhibition [11]: Dose-dependent effect; Activity [12]: Non-Toxic; Activity [13]: Non-Toxic; Activity [14]: Non-Toxic; inhibition [15]: Active; Activity [16]: Non-Toxic; Activity [17]: Non-Toxic; Activity [18]: Non-Toxic; IC50 at 24 h [19]: 79.4 µM; Activity [20]: Active; Activity [21]: Non-Toxic; Activity [22]: Active; Activity [23]: Dose-dependent effect; Ki [24]: 0.17 µM; Activity [25]: Active; inhibition [26]: Active; Papp at 20 h, 25 ug/ml [5]: 5.82 ×10⁻⁶ cm/s
14 | Oc1ccccc1-c1nnc(Nc2ncccn2)o1 | 58.8 | > 50.1 | > 5.01 | 
15 | COc1ccc(-c2nnc(Nc3ncccn3)o2)cc1 | 45.8 | > 50.1 | 1.55 | 
16 | COc1ccc(-c2nnc(Nc3ncccn3)o2)cc1OC | 49.5 | > 50.1 | 1.91 | 
17 | O=[N+]([O-])c1ccccc1-c1nnc(Nc2ncccn2)o1 | 51.8 | > 50.1 | 3.39 | 
18 | Fc1ccc(-c2nnc(Nc3ncccn3)o2)cc1 | 41.9 | > 50.1 | 2.4 | 
19 | O=C1O[C@H]([C@@H](O)CO)C(O)=C1O | 64.6 |  |  | 
